From ChEMBL document CHEMBL4138118, “Novel thioglycosyl analogs of glycosyltransferase substrates as antiviral compounds against classical swine fever virus and hepatitis C virus” (Eur J Med Chem, 2017)
The source made the active and inactive calls. The calls are words filed in the database; no cut-off is given here.

Columns and labels:
[1] = test system: Classical swine fever virus; test: Antiviral activity against CSFV infected in SK6 cells assessed as reduction of pseudo-plaque formation after 2 days by immunoperoxidase monolayer assay; format: functional, organism-based; settings: 48 h
[2] = Cytotoxicity against SK6 cells assessed as reduction in cell viability after 2 days by MTS method; format: cell-based, Sus scrofa; settings: pig; for Activity: 48 h; for CC50 at 48 h: SK6 cells
Outline: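 SK6 viability by MTS (CellTiter 96 AQueous) assay; CC50 is the concentration reducing viability by 50%, taken from the dose-response curve.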

[3] = Selectivity index, ratio of CC50 for SK6 cells to IC50 for CSFV; format: toxicity; settings: pig, read-out: Ratio CC50/IC50
Outline: (§1)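 Selectivity index is CC50/IC50, taken from the cell viability assay (SK6 by MTS, Huh-7.5 by MTT) and the matching pseudo-plaque reduction assay.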

Hepatitis C virus [4] = test: Antiviral activity against HCV Jc1/JFH infected in human Huh7.5 cells assessed as reduction of pseudo-plaque formation after 72 hrs by immunoperoxidase monolayer assay; format: functional, organism-based, Hepacivirus hominis; settings: for IC50: Huh7.5, 72 h
Outline: (§2)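 Huh-7.5 cells seeded at 1.5 × 10^4 per well, infected next day with Jc1/JFH HCVcc (genotype 2a) at MOI 0.1 for 3 h. Virus removed, medium with compound added; 72 h later cells fixed in cold methanol, permeabilized (0.5% Triton X-100), stained with anti-core antibody (1:300), HRP secondary. Pseudo-plaques counted by microscopy against untreated infected control; IC50 at 50% plaque reduction; three independent experiments.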

[5] = Cytotoxicity against human Huh7.5 cells assessed as reduction in cell viability after 72 hrs by MTT method; format: cell-based
[6] = Selectivity index, ratio of CC50 for Huh7.5 cells to IC50 for HCV Jc1/JFH; format: toxicity; settings: human, read-out: Ratio CC50/IC50; outline: as §1
[7] = test system: Classical swine fever virus; test: Antiviral activity against CSFV infected in SK6 cells assessed as reduction of pseudo-plaque formation at 9 uM after 2 days by immunoperoxidase monolayer assay relative to control; format: functional; design: scale not given: the % may be the effect or the level left
Hepatitis C virus [8] = test: Antiviral activity against HCV Jc1/JFH infected in human Huh7.5 cells assessed as reduction of pseudo-plaque formation at 80 uM after 72 hrs by immunoperoxidase monolayer assay relative to control; format: functional, Hepacivirus hominis; design: scale not given: the % may be the effect or the level left; outline: as §2
[9] = test system: Classical swine fever virus; test: Inhibition of CSFV glycosyltransferase in SK6 cells assessed as downregulation of viral E2 levels under non-reducing condition after 48 hrs by Western blot method; format: cell-based
[10] = Effect on actin levels in SK6 cells at 2.5 to 10 uM under non-reducing condition after 48 hrs by Western blot method; format: ADME, cell-based, Sus scrofa; settings: pig
[11] = Effect on actin levels in human Huh7.5 cells at 6.25 to 100 uM under reducing condition after 48 hrs by Western blot method; format: ADME, cell-based
Outline: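 Huh-7.5 cells infected with HCV (MOI 0.1), washed after 1–6 h, then treated with inhibitor. Lysed in RIPA buffer with protease inhibitors after 48 h (methods; legend gives 72 h p.i.). 20 µg protein run on reducing SDS-PAGE; Western blot probed with anti-E1 mAb (1:2000) and anti-actin (1:1000).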

Hepatitis C virus [12] = test: Antiviral activity against HCV genotype 2a JFH1 infected in human Huh7-J20 cells assessed as inhibition of viral entry at 1.56 to 75 uM pretreated for 1 hr with cells followed by viral infection for 3 hrs and subsequent compound washout measured after 72 hrs by SEAP reporter assay; format: functional, organism-based; settings: Hepacivirus hominis, JFH-1
Outline: (§3)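 Huh7-J20 SEAP reporter cells, infected with JFH-1 HCVcc, read-out SEAP chemiluminescence in supernatant after 72 h. Model 1: 1 h compound pretreatment, 3 h infection with compound, then compound-free medium. Model 2: same, with compound kept for the full 72 h. Model 3: 3 h infection, compound added afterwards only. DMSO control; three experiments.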

Hepatitis C virus [13] = test: Antiviral activity against HCV genotype 2a JFH1 infected in human Huh7-J20 cells assessed as inhibition of complete viral life cycle at 1.56 to 75 uM pretreated for 1 hr with cells followed by viral infection for 3 hrs and subsequent addition of fresh medium with compound measured after 72 hrs by SEAP reporter assay; format: functional, organism-based; settings: Hepacivirus hominis, JFH-1; outline: as §3
Hepatitis C virus [14] = test: Antiviral activity against HCV genotype 2a JFH1 infected in human Huh7-J20 cells assessed as inhibition of viral RNA replication at 1.56 to 75 uM after 72 hrs by SEAP reporter assay; format: functional, organism-based; settings: Hepacivirus hominis, JFH-1; outline: as §3
Hepatitis C virus [15] = test: Antiviral activity against HCV genotype 2a JFH1 infected in human Huh7-J20 cells assessed as inhibition of viral assembly at 1.56 to 75 uM after 72 hrs by SEAP reporter assay; format: functional, organism-based; settings: Hepacivirus hominis, JFH-1; outline: as §3
[16] = Cytotoxicity against human Huh7-J20 cells assessed as decrease in cell viability at 1.56 to 75 uM after 72 hrs by MTT assay; format: cell-based
Outline: (§4)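 Uninfected Huh7-J17, Huh7-J20 or Huh-7.5 cells incubated with compound, then viability read by MTT. Time stated as 72 h for Huh7-J20 and Huh7-J17, and 48 h for Huh-7.5. Results expressed relative to DMSO-treated cells (100%); CC50 from the dose-response curve.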

Hepatitis C virus [17] = test: Antiviral activity against HCV infected in human Huh7-J17 cells assessed as inhibition of viral RNA replication at 75 uM after 72 hrs by bright-glo luciferase reporter assay relative to control; format: functional, Hepacivirus hominis
Outline: (§5)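 Huh7-J17 replicon cells seeded in 96-well plates together with compound, DMSO or sofosbuvir and incubated 72 h. Cells lysed and luciferase read with Bright-Glo. Values expressed as % of DMSO-treated cells; IC50 from dose-response fit; three experiments.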

Hepatitis C virus [18] = test: Antiviral activity against HCV infected in human Huh7-J17 cells assessed as inhibition of viral RNA replication after 72 hrs by bright-glo luciferase reporter assay; format: functional, organism-based, Hepacivirus hominis; outline: as §5
[19] = Cytotoxicity against human Huh7-J17 cells assessed as decrease in cell viability after 72 hrs by MTT assay; format: cell-based; outline: as §4
Hepatitis C virus [20] = test: Antiviral activity against HCV Jc1/JFH infected in human Huh7.5 cells assessed as downregulation of NS5B gene expression after 48 hrs by RT-PCR method; format: functional, organism-based; settings: Hepacivirus hominis
Outline: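 Huh-7.5 cells infected with HCV (MOI 0.1) for 4 h, washed, then cultured with compound for 48 h. Total RNA isolated; 1 µg reverse-transcribed with an NS5B-specific reverse primer, then PCR for NS5B. Band densitometry expressed as % of untreated infected control.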

SMILES | IC50 [1] [µM] | Activity [2] | CC50 at 48 h [2] [µM] | selectivity ratio [3] | IC50 (Hepatitis C virus [4]) [µM] | CC50 at 72 h [5] [µM] | selectivity ratio [6] | further results
O=C(Nc1ccc(S[C@@H]2O[C@H](CO)[C@@H](O)[C@H](O)[C@H]2O)nc1)[C@H]1O[C@@H](n2ccc(=O)[nH]c2=O)[C@H](O)[C@@H]1O | 370 | Dose-dependent effect | 380 | 1 | 402 | 420 | 1.05 | –
CC(=O)OC[C@H]1O[C@@H](Sc2ccc(NC(=O)[C@H]3O[C@@H](n4ccc(=O)[nH]c4=O)[C@H](O[Si](C)(C)C(C)(C)C)[C@@H]3O[Si](C)(C)C(C)(C)C)cn2)[C@H](OC(C)=O)[C@@H](OC(C)=O)[C@@H]1OC(C)=O | 3 | Dose-dependent effect | 86 | 28.7 | 7 | 135 | 19.3 | Activity (Hepatitis C virus [4]; Hepacivirus hominis): Dose-dependent effect; Activity [7]: >90%; Activity (Hepatitis C virus [8]): >90%; inhibition [9]: Dose-dependent effect; Activity [10]: Non-Toxic; Activity [11]: Non-Toxic; inhibition (Hepatitis C virus [12]): inactive; inhibition (Hepatitis C virus [13]): Active; inhibition (Hepatitis C virus [14]): Active; inhibition (Hepatitis C virus [15]): Active; Activity [16]: Non-Toxic; inhibition at 75 µM (Hepatitis C virus [17]): 90%; IC50 (Hepatitis C virus [18]): 4 µM; CC50 at 72 h [19]: 185 µM; Activity (Hepatitis C virus [20]): Dose-dependent effect
CC(=O)OC[C@H]1O[C@@H](Sc2ccc(NC(=O)[C@H]3O[C@@H](n4ccc(=O)[nH]c4=O)[C@@H]4OC(C)(C)O[C@@H]43)cn2)[C@H](OC(C)=O)[C@@H](OC(C)=O)[C@H]1OC(C)=O | > 299 | Dose-dependent effect | > 353 | > 1.2 | 271 | 312 | 1.2 | –
CC(=O)OC[C@H]1O[C@@H](Sc2ccc(NC(=O)CCC(=O)OC[C@H]3O[C@@H](n4ccc(=O)[nH]c4=O)[C@@H]4OC(C)(C)O[C@@H]43)cn2)[C@H](OC(C)=O)[C@@H](OC(C)=O)[C@@H]1OC(C)=O | 103 | Dose-dependent effect | 207 | 2 | 231 | 328 | 1.4 | –
CC(C)(C)[Si](C)(C)OC[C@H]1O[C@@H](Sc2ccc(NC(=O)[C@H]3O[C@@H](n4ccc(=O)[nH]c4=O)[C@H](O[Si](C)(C)C(C)(C)C)[C@@H]3O[Si](C)(C)C(C)(C)C)cn2)[C@H](OC(=O)c2ccccc2)[C@@H](OC(=O)c2ccccc2)[C@@H]1OC(=O)c1ccccc1 | 97 | Dose-dependent effect | 186 | 1.9 | > 236 | > 270 | > 1.1 | –
CC(=O)OC[C@H]1O[C@@H](Sc2ccc(NC(=O)[C@H]3O[C@@H](n4ccc(=O)[nH]c4=O)[C@H](O)[C@@H]3O)cn2)[C@H](OC(C)=O)[C@@H](OC(C)=O)[C@@H]1OC(C)=O | 320 | Dose-dependent effect | 350 | 1.1 | 373 | 402 | 1.1 | –
CC(=O)OC[C@H]1O[C@@H](Sc2ccc(NC(=O)CCC(=O)OC[C@H]3O[C@@H](n4ccc(=O)n(C(=O)c5ccccc5)c4=O)[C@H](O[Si](C)(C)C(C)(C)C)[C@@H]3O[Si](C)(C)C(C)(C)C)cn2)[C@H](OC(C)=O)[C@@H](OC(C)=O)[C@@H]1OC(C)=O | 13 | Dose-dependent effect | 45 | 3.5 | 45 | 71 | 1.6 | –
CC(C)OC(=O)[C@H](C)N[P@](=O)(OC[C@H]1O[C@@H](n2ccc(=O)[nH]c2=O)[C@](C)(F)[C@@H]1O)Oc1ccccc1 [SOFOSBUVIR] | – | – | – | – | 0.26 | 31 | 119 | IC50 (Hepatitis C virus [18]): 0.028 µM; CC50 at 72 h [19]: 23.5 µM
CC(=O)OC[C@H]1O[C@@H](Sc2ccc(NC(=O)[C@H]3O[C@@H](n4ccc(=O)[nH]c4=O)[C@@H]4OC(C)(C)O[C@@H]43)cn2)[C@H](OC(C)=O)[C@@H](OC(C)=O)[C@@H]1OC(C)=O | > 325 | Dose-dependent effect | > 380 | > 1.2 | 244 | 271 | 1.1 | –
CC(=O)OC[C@H]1O[C@@H](Sc2ccc(NC(=O)CCC(=O)OC[C@H]3O[C@@H](n4ccc(=O)[nH]c4=O)[C@@H]4OC(C)(C)O[C@@H]43)cn2)[C@H](OC(C)=O)[C@@H](OC(C)=O)[C@H]1OC(C)=O | 49 | Dose-dependent effect | 194 | 4 | 213 | 340 | 1.6 | –
